Converted amounts (≈) assume the structure as drawn. “And” between values parts separate entries of the source, which are not always exact repeats. Identical values can stand only once.
Legend:
Format in all cases: functional
Oryctolagus cuniculus [1] = organism: Oryctolagus cuniculus; test: Evaluated for the minimum cytotoxic concentration (MCC) upon preincubation of rabbit kidney cells in medium containing 10% fetal calf serum at 37 degree Celsius for 24 hr
In short: (§1)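 Primary rabbit kidney cell cultures were exposed to compounds, some preincubated 24 h at 37 °C in medium with 10% fetal calf serum. The minimum cytotoxic concentration was the level causing a microscopically detectable change in normal cell morphology.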

Mus musculus [2] = test: Topical treatment of intracutaneous TK- herpes simplex virus type 1 of strain VMW 1837 infection of Nu/nu mice for mean day of appearance of skin lesions and/or paralysis of the hind legs at 3% concentration (v/v in DMSO)
In short: (§2)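 Inocula were TK⁻ HSV-1 at 10⁶ CCID50/0.05 mL or HSV-1 KOS at 10^4.7 PFU/0.05 mL. Test formulations in DMSO were applied topically four times daily for 5 days, starting at infection. Skin lesions, hind-leg paralysis and death were recorded daily for 28 (KOS) or 49 (TK⁻) days, with five mice per group.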

Human alphaherpesvirus 1 [3] = test: Evaluated for the minimum inhibitory concentration (MIC) in primary rabbit kidney (PRK) by 50% upon pre-incubation in medium containing 10% fetal calf serum at 37 degree Centigrade for 24 hr against TK- herpes simplex virus type 1 (TK- HSV-1) with st
In short: (§3)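 Compounds were preincubated in medium with 10% fetal calf serum for 24 h at 37 °C before addition to the cells. Confluent primary rabbit kidney monolayers were infected with 100 CCID50 of virus and adsorbed for 1 h. Residual virus was removed and cells were incubated with varying compound concentrations. The endpoint was 50% reduction of cytopathogenicity, read when infected controls reached full CPE.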

Mus musculus [4] = test: Topical treatment of intracutaneous TK- herpes simplex virus type 1 of strain VMW 1837 infection of Nu/nu mice for mean day of appearance of skin lesions and/or paralysis of the hind legs at 1% concentration (v/v in DMSO); in short: as §2
Human alphaherpesvirus 2 [5] = test: Evaluated for the minimum inhibitory concentration (MIC) in primary rabbit kidney (PRK) by 50% upon preincubation in medium containing 10% fetal calf serum at 37 degree Celsius for 24 hr against herpes simplex virus type-2 (HSV-2) with strains Ly; in short: as §3
Mus musculus [6] = test: Topical treatment of intracutaneous TK- herpes simplex virus type 1 of strain VMW 1837 infection of Nu/nu mice for mean day of appearance of skin lesions and/or paralysis of the hind legs at 0.3% concentration (v/v in DMSO); in short: as §2
Human alphaherpesvirus 1 [7] = test: Evaluated for the minimum inhibitory concentration (MIC) in primary rabbit kidney (PRK) by 50% upon pre-incubation in medium containing 10% fetal calf serum at 37 degree Centigrade for 24 hr against herpes simplex virus type-1 (HSV-1) with strainKOS; in short: as §3
Vaccinia virus [8] = test: Evaluated for the minimum inhibitory concentration (MIC) in primary rabbit kidney (PRK) by 50% against Vaccinia virus; conditions: Orthopoxvirus vaccinia
In short: (§4)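 Confluent primary rabbit kidney cell monolayers were infected with 100 CCID50 of virus. After 1 h adsorption, residual virus was removed and cells were incubated with serial compound concentrations. Cytopathogenicity was scored once it reached completion in untreated infected controls. The endpoint was the concentration reducing virus-induced cytopathogenicity by 50%.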

Human alphaherpesvirus 1 [9] = test: Evaluated for the minimum inhibitory concentration (MIC) in primary rabbit kidney (PRK) by 50% upon preincubation in medium containing 10% fetal calf serum at 37 degree Centigrade for 24 hr against herpes simplex virus type-1 (HSV-1) with strain McI; in short: as §3
Human alphaherpesvirus 1 [10] = test: Evaluated for the minimum inhibitory concentration (MIC) in primary rabbit kidney (PRK) by 50% upon preincubation in medium containing 10% fetal calf serum at 37 degree Centigrade for 24 hr against TK- herpes simplex virus type 1 (TK- HSV-1) with st; in short: as §3
Human alphaherpesvirus 2 [11] = test: Evaluated for the minimum inhibitory concentration (MIC) in primary rabbit kidney (PRK) by 50% upon preincubation in medium containing 10% fetal calf serum at 37 degree Centigrade for 24 hr against herpes simplex virus type-2 (HSV-2) with strains 19; in short: as §3
Oryctolagus cuniculus [12] = organism: Oryctolagus cuniculus; test: Evaluated for the minimum cytotoxic concentration (MCC) upon preincubation of rabbit kidney cells; in short: as §1
[13] = test system: Vesicular stomatitis virus; test: Evaluated for the minimum inhibitory concentration (MIC) in primary rabbit kidney (PRK) by 50% against Vesicular stomatitis virus; in short: as §4
Human alphaherpesvirus 1 [14] = test: Evaluated for the minimum inhibitory concentration (MIC) in primary rabbit kidney (PRK) by 50% against herpes simplex virus type-1 (HSV-1) with strains KOS
In short: (§5)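 Confluent primary rabbit kidney cell cultures infected with 100 CCID50 virus; after 1 h adsorption residual virus removed and cells incubated with varying compound concentrations. Cytopathogenicity scored when complete in infected untreated controls; MIC = concentration reducing virus-induced cytopathogenicity by 50%. Compounds tested as such or after preincubation in medium with 10% fetal calf serum, 24 h, 37 °C.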

Human alphaherpesvirus 1 [15] = test: Evaluated for the minimum inhibitory concentration (MIC) in primary rabbit kidney (PRK) by 50% against TK- herpes simplex virus type 1 (TK- HSV-1) with strain B2006; in short: as §4
Human alphaherpesvirus 2 [16] = test: Evaluated for the minimum inhibitory concentration (MIC) in primary rabbit kidney (PRK) by 50% against herpes simplex virus type-2 (HSV-2) with strains Lyons; in short: as §5
Human alphaherpesvirus 1 [17] = test: Evaluated for the minimum inhibitory concentration (MIC) in primary rabbit kidney (PRK) by 50% against TK- herpes simplex virus type 1 (TK- HSV-1) with strain VMW 1837.; in short: as §4
Human alphaherpesvirus 2 [18] = test: Evaluated for the minimum inhibitory concentration (MIC) in primary rabbit kidney (PRK) by 50% upon preincubation in medium containing 10% fetal calf serum at 37 degree Celsius for 24 hr against herpes simplex virus type-2 (HSV-2) with strains G; in short: as §3
Human alphaherpesvirus 2 [19] = test: Evaluated for the minimum inhibitory concentration (MIC) in primary rabbit kidney (PRK) by 50% against herpes simplex virus type-2 (HSV-2) with strains G; in short: as §4
Human alphaherpesvirus 1 [20] = test: Evaluated for the minimum inhibitory concentration (MIC) in primary rabbit kidney (PRK) by 50% against herpes simplex virus type-1 (HSV-1) with strains McIntyre; in short: as §5
Human alphaherpesvirus 1 [21] = test: Evaluated for the minimum inhibitory concentration (MIC) in primary rabbit kidney (PRK) by 50% upon preincubation in medium containing 10% fetal calf serum at 37 degree Celsius for 24 hr against herpes simplex virus type-1 (HSV-1) with strainF; in short: as §3
[22] = test system: Vesicular stomatitis virus; test: Evaluated for the minimum inhibitory concentration (MIC) in primary rabbit kidney (PRK) by 50% upon pre-incubation in medium containing 10% fetal calf serum at 37 degree Centigrade for 24 hr against Vesicular stomatitis virus; in short: as §3
Mus musculus [23] = organism: Mus musculus; test: Mean time survival (MTS) of the mice at the end of 28 or 49 days.; in short: as §2
Human alphaherpesvirus 1 [24] = test: Evaluated for the minimum inhibitory concentration (MIC) in primary rabbit kidney (PRK) by 50% against herpes simplex virus type-1 (HSV-1) with strains F; in short: as §5
Vaccinia virus [25] = test: Evaluated for the minimum inhibitory concentration (MIC) in primary rabbit kidney (PRK) by 50% upon pre-incubation in medium containing 10% fetal calf serum at 37 degree Centigrade for 24 hr against Vaccinia virus; conditions: Orthopoxvirus vaccinia; in short: as §3
Human alphaherpesvirus 2 [26] = test: Evaluated for the minimum inhibitory concentration (MIC) in primary rabbit kidney (PRK) by 50% against herpes simplex virus type-2 (HSV-2) with strains 196; in short: as §5
Human alphaherpesvirus 1 [27] = test: (§6) Evaluated for the minimum inhibitory concentration (MIC) in primary rabbit kidney (PRK), by 50% upon preincubation in medium containing 10% fetal calf serum at 37 degree Celsius for 24 hr against TK- herpes simplex virus type 1 (TK- HSV-1) with s; in short: as §3
Vaccinia virus [28] = test: Evaluated for the minimum inhibitory concentration (MIC) in primary rabbit kidney (PRK), by 50% upon preincubation in medium containing 10% fetal calf serum at 37 degree Celsius for 24 hr against Vaccinia virus; conditions: Orthopoxvirus vaccinia; in short: as §3
[29] = test system: Vesicular stomatitis virus; test: Evaluated for the minimum inhibitory concentration (MIC) in primary rabbit kidney (PRK), by 50% upon preincubation in medium containing 10% fetal calf serum at 37 degree Celsius for 24 hr against vesicular stomatitis virus; in short: as §3
Human alphaherpesvirus 1 [30] = test: Evaluated for the minimum inhibitory concentration (MIC) in primary rabbit kidney (PRK) by 50% upon preincubation in medium containing 10% fetal calf serum at 37 degree Celsius for 24 hr against herpes simplex virus type-1 (HSV-1) with strain KOS; in short: as §3
Human alphaherpesvirus 1 [31] = test: Evaluated for the minimum inhibitory concentration (MIC) in primary rabbit kidney (PRK) by 50% against TK- herpes simplex virus type 1 (TK- HSV-1) with strain VMW 1837; in short: as §4
Human alphaherpesvirus 2 [32] = test: Evaluated for the minimum inhibitory concentration (MIC) in primary rabbit kidney (PRK), by 50% upon pre-incubation in medium containing 10% fetal calf serum at 37 degree Centigrade for 24 hr against herpes simplex virus type-2 (HSV-2) with strains 1; in short: as §3
Human alphaherpesvirus 1 [33] = test: Evaluated for the minimum inhibitory concentration (MIC) in primary rabbit kidney (PRK), by 50% upon preincubation in medium containing 10% fetal calf serum at 37 degree Centigrade for 24 hr against herpes simplex virus type-1 (HSV-1) with strain Mc; in short: as §3
Human alphaherpesvirus 1 [34] = test: Evaluated for the minimum inhibitory concentration (MIC) in primary rabbit kidney (PRK), by 50% against TK- herpes simplex virus type 1 (TK- HSV-1) with strain B2006; in short: as §4
Human alphaherpesvirus 1 [35] = test: Evaluated for the minimum inhibitory concentration (MIC) in primary rabbit kidney (PRK) by 50% upon preincubation in medium containing 10% fetal calf serum at 37 degree Celsius for 24 hr against herpes simplex virus type-1 (HSV-1) with strain F; in short: as §3
Human alphaherpesvirus 2 [36] = test: Evaluated for the minimum inhibitory concentration (MIC) in primary rabbit kidney (PRK), by 50% upon preincubation in medium containing 10% fetal calf serum at 37 degree Celsius for 24 hr against herpes simplex virus type-2 (HSV-2) with strains G; in short: as §3
Human alphaherpesvirus 2 [37] = test: Evaluated for the minimum inhibitory concentration (MIC) in primary rabbit kidney (PRK), by 50% upon pre-incubation in medium containing 10% fetal calf serum at 37 degree Centigrade for 24 hr against herpes simplex virus type-2 (HSV-2) with strains L; in short: as §3
Human alphaherpesvirus 1 [38] = test: as §6; in short: as §3; remark: listed apart in the source
[39] = Oryctolagus cuniculus, kidney, read-out: MCC

## CS(=O)(=O)c1ccc(OP(=O)(OC[C@H]2O[C@@H](n3cc(/C=C/Br)c(=O)[nH]c3=O)C[C@@H]2O)OC[C@H]2O[C@@H](n3cc(/C=C/Br)c(=O)[nH]c3=O)C[C@@H]2O)cc1
Oryctolagus cuniculus [1]; [39]
  MCC: > 400 µg/mL
Mus musculus [2]
  Mean day appearance of lesions: 9.7
Human alphaherpesvirus 1 [3]
  MIC: 300 µg/mL (≈ 340 µM)
Mus musculus [4]
  Mean day appearance of lesions: 10.4
Human alphaherpesvirus 2 [5]
  MIC: 200 µg/mL (≈ 227 µM)
Mus musculus [6]
  Mean day appearance of lesions: 16.7
Human alphaherpesvirus 1 [7]
  MIC: 0.2 µg/mL (≈ 0.227 µM)
Vaccinia virus [8]
  MIC: > 400 µg/mL
Human alphaherpesvirus 1 [9]
  MIC: 0.7 µg/mL (≈ 0.793 µM)
Human alphaherpesvirus 1 [10]
  MIC: > 400 µg/mL
Human alphaherpesvirus 2 [11]
  MIC: > 400 µg/mL
Oryctolagus cuniculus [12]
  MCC: > 400 µg/mL
[13]
  MIC: > 400 µg/mL
Human alphaherpesvirus 1 [14]
  MIC: 2 µg/mL (≈ 2.27 µM)
Human alphaherpesvirus 1 [15]
  MIC: > 400 µg/mL
Human alphaherpesvirus 2 [16]
  MIC: > 400 µg/mL
Human alphaherpesvirus 1 [17]
  MIC: > 400 µg/mL
Human alphaherpesvirus 2 [18]
  MIC: 150 µg/mL (≈ 170 µM)
Human alphaherpesvirus 2 [19]
  MIC: > 200 µg/mL
Human alphaherpesvirus 1 [20]
  MIC: 2 µg/mL (≈ 2.27 µM)
Human alphaherpesvirus 1 [21]
  MIC: 0.2 µg/mL (≈ 0.227 µM)
[22]
  MIC: > 400 µg/mL
Mus musculus [23]
  MTS: 15 days and 24.2 days and 37.8 days
Human alphaherpesvirus 1 [24]
  MIC: 2 µg/mL (≈ 2.27 µM)
Vaccinia virus [25]
  MIC: 70 µg/mL (≈ 79.3 µM)
Human alphaherpesvirus 2 [26]
  MIC: > 400 µg/mL

## CS(=O)(=O)c1ccc(OP(=O)(OCCOCn2cnc3c(O)nc(N)nc32)OCCOCn2cnc3c(O)nc(N)nc32)cc1
Oryctolagus cuniculus [1]
  MCC: 400 µg/mL
Oryctolagus cuniculus [1]; [39]
  MCC: 400 µg/mL
Mus musculus [2]
  Mean day appearance of lesions: 29.7
Human alphaherpesvirus 1 [27]
  MIC: 40 µg/mL (≈ 60 µM)
Mus musculus [4]
  Mean day appearance of lesions: 23.6
Vaccinia virus [28]
  MIC: > 200 µg/mL
[29]
  MIC: > 200 µg/mL
Mus musculus [6]
  Mean day appearance of lesions: 17.6
Vaccinia virus [8]
  MIC: > 200 µg/mL
Human alphaherpesvirus 1 [30]
  MIC: 0.4 µg/mL (≈ 0.6 µM)
Human alphaherpesvirus 1 [31]
  MIC: 70 µg/mL (≈ 105 µM)
Human alphaherpesvirus 2 [32]
  MIC: 0.3 µg/mL (≈ 0.45 µM)
[13]
  MIC: > 200 µg/mL
Human alphaherpesvirus 1 [14]
  MIC: 0.7 µg/mL (≈ 1.05 µM)
Human alphaherpesvirus 1 [33]
  MIC: 0.7 µg/mL (≈ 1.05 µM)
Human alphaherpesvirus 1 [34]
  MIC: 150 µg/mL (≈ 225 µM)
Human alphaherpesvirus 1 [35]
  MIC: 0.4 µg/mL (≈ 0.6 µM)
Human alphaherpesvirus 2 [16]
  MIC: 0.4 µg/mL (≈ 0.6 µM)
Human alphaherpesvirus 2 [36]
  MIC: 0.2 µg/mL (≈ 0.3 µM)
Human alphaherpesvirus 2 [37]
  MIC: 0.4 µg/mL (≈ 0.6 µM)
Human alphaherpesvirus 1 [20]
  MIC: 1 µg/mL (≈ 1.5 µM)
Human alphaherpesvirus 1 [38]
  MIC: 150 µg/mL (≈ 225 µM)
Mus musculus [23]
  MTS: 40.2 days and 40.6 days and 33.4 days
Human alphaherpesvirus 1 [24]
  MIC: 0.7 µg/mL (≈ 1.05 µM)
Human alphaherpesvirus 2 [26]
  MIC: 0.4 µg/mL (≈ 0.6 µM)
